Results gathered from unrelated publications.
Lines come from different studies, so protocols differ.
Target: Mitogen-activated protein kinase 13 (MAPK13, Homo sapiens, UniProt O15264)
One construct used (O15264 1-365): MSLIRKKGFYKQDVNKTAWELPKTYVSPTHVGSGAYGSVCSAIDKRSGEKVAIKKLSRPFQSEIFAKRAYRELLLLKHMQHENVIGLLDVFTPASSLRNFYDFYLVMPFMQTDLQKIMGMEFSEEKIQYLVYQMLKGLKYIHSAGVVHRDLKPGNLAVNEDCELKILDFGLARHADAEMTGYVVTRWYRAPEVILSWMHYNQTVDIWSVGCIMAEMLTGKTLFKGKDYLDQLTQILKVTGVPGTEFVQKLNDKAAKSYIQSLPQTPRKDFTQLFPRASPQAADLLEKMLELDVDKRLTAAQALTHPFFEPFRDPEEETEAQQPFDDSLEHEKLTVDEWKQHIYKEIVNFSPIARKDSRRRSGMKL

SMILES	assay	conditions	measurement	value
O=C1Nc2ccc(Cl)cc2C1=Cc1cc(Cl)c(O)c(Cl)c1	cell-free assay	0.5 µM	remaining signal	97.8%
CC/C(=N\NC(=O)NCc1cccc(O)c1)c1ccc(O)c(C)c1O	enzyme activity, inhibitor	0.1 µM	inhibition	-2.6%
CN1CCC2(CC1)NC(=O)c1c(c3ccc(Cl)c(Cl)c3n1C)C2C#N (racemic)	thermal stability, DSF	10 µM	ΔTm	0.4 °C
CNC(=O)c1ccc(Nc2ncc(C(F)(F)F)c(NCc3nccnc3N(C)S(C)(=O)=O)n2)cc1	cell-free assay, competition with immobilised ligand	0.1 µM	remaining binding	91%
CN1CC(Oc2cnc(C#N)cc2-c2ccn3nc(NC(=O)C4CC4)cc3c2)C1	enzyme activity, inhibitor	1 µM	inhibition	-1%
Nc1nc(NC2CCCCC2)sc1C(=O)c1ccccc1	enzyme activity, inhibitor	10 µM	remaining activity	67%
Cc1cnc(NC2CCOCC2)nc1-n1cnc(C(=O)NC(CN)c2cc(F)cc(Cl)c2)c1 (centres unmarked)	enzyme activity, inhibitor, radiometric	1 µM	remaining activity	28%
Cn1c(=O)n(-c2ccc(C(C)(C)C#N)cc2)c2c3cc(-c4cnc5ccccc5c4)ccc3ncc21	enzyme activity, inhibitor	10 µM	remaining activity	100%
CN(C)C1CCN(CC#Cc2nn(C3CCCC3)c3nc(NCc4ccccc4)ncc23)C1 (centres unmarked)	enzyme activity, inhibitor, FRET	10 µM	inhibition	2%
Cc1ccc(Nc2nccc(N(C)c3ccc4c(C)n(C)nc4c3)n2)cc1S(N)(=O)=O	enzyme activity, inhibitor	0.3 µM	inhibition	-11%
CNC(=O)Nc1ccc2c(c1)[C@@]1(CC2)OC(=O)N(CC(=O)N(Cc2ccc(F)cc2)[C@@H](C)C(F)(F)F)C1=O	cell-free assay, competition with immobilised ligand	1 µM	remaining binding	97%
COc1cc(Nc2cnc(C#N)c(O[C@H](C)CN(C)C)n2)ncc1-c1cnn(C)c1	enzyme activity, inhibitor, radiometric	1 µM	remaining activity	87%
C[C@H](c1cccc(C#N)c1)n1cc(Cl)cc(C(N)=O)c1=N	cell-free assay, competition with immobilised ligand	1 µM	remaining binding	100%
CNC(=O)c1cc(Oc2ccc(NC(=O)Nc3ccc(Cl)c(C(F)(F)F)c3)cc2)ccn1	enzyme activity, inhibitor	0.3 µM	inhibition	-6%
CNCc1ccccc1-c1csc([C@H](C)Nc2nc(C)nc3cc(OC)c(OC)cc23)c1	cell-free assay, competition with immobilised ligand	1 µM	remaining binding	100%
COc1cc2ncnc(Nc3ccc(Oc4ccccc4)cc3C)c2cc1OC	enzyme activity, inhibitor	1 µM	inhibition	1%
CC(=O)Nc1c(C(C)=O)c(=O)n(C)c2nc(-c3ccc(Cl)cc3Cl)c(-c3ccc(Cl)cc3)cc12	cell-free assay, competition with immobilised ligand	1 µM	remaining binding	100%
Cn1c2c(Cl)c(Cl)ccc2c2cc[nH]c(=O)c21	thermal stability, DSF	10 µM	ΔTm	-0.4 °C
Cc1nc(C2CCN(C(=O)c3ccc(OC(F)(F)F)cc3N)CC2)c2ncc(N3CCN(C)CC3)cc2n1	cell-free assay, competition with immobilised ligand	1 µM	remaining binding	100%
CC(C)(C)c1nc2c(s1)c1nc(N)ncc1c1ccc(NS(=O)(=O)c3c(F)cccc3F)c(F)c12	enzyme activity, inhibitor, radiometric	1 µM	remaining activity	91%
